Experimental data: ChEMBL document CHEMBL1275442, “Pharmacokinetics and tissue distribution of anidulafungin in rats” (Antimicrob Agents Chemother, 2008)

Experiments:
Format in all cases: ADME, organism-based
Zone of skin [1] = test: Drug level in Long Evans rat skin assessed as radioactivity per gram of tissue at 5 mg/kg, iv administered as single bolus dose measured 6 hrs postdose by autoradiography; parameters: dose 5 mg/kg, route intravenous; settings: in vivo
Method in brief: (§1)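 Male pigmented Long Evans (HsdBlu:LE) rats, 7.5 weeks old and 202 to 217 g, got a single iv dose of [14C]anidulafungin at 5 mg/kg. One rat per time point (0.5, 6, 12, 24, 72, 168 h) was euthanised by isoflurane and cardiac-puncture exsanguination. Sagittal whole-body sections were quantified by phosphorimaging. Samples were thickness-corrected, and concentrations (μg eq/g) were interpolated from least-squares standard curves.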

Rattus norvegicus = test: Volume of distribution in F344 rat assessed as total compound-derived radioactivity at 5 mg/kg, iv administered as single bolus dose; parameters: dose 5 mg/kg, route intravenous; settings: in vivo
Method in brief: (§2)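 Male F344 rats, 10 to 11 weeks old and 223.6 to 243.8 g, got one iv dose of [14C]anidulafungin at 5 mg/kg over about 5 min. Blood, CSF, kidney, liver, lung, quadriceps, spleen and skin were sampled predose and at 0.083 to 72 h, 3 rats per time. Total radioactivity (parent plus metabolites) was measured by liquid scintillation counting. Parameters were noncompartmental, from a composite mean profile.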

Kidney [2] = test: Drug level in Long Evans rat kidney assessed as high disposition of radioactivity per gram of tissue at 5 mg/kg, iv administered as single bolus dose measured 168 hrs postdose by autoradiography; parameters: dose 5 mg/kg, route intravenous; settings: in vivo
Method in brief: (§3)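 Male pigmented Long Evans (HsdBlu:LE) rats, 7.5 weeks old, 202 to 217 g, single iv [¹⁴C]anidulafungin; one rat per sampling time. Euthanized by isoflurane and cardiac-puncture exsanguination. Sagittal whole-body sections quantified by phosphorimaging autoradiography, single samples corrected for section thickness across multiple sections per tissue. Concentrations (μg eq/g drug-derived radioactivity) interpolated from least-squares standard curves per scan.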

Blood [3] = test: Drug level in Long Evans rat blood assessed as radioactivity per gram of tissue at 5 mg/kg, iv administered as single bolus dose measured 12 hrs postdose by autoradiography; parameters: dose 5 mg/kg, route intravenous; settings: in vivo; method in brief: as §3
Kidney [4] = test: Drug level in Long Evans rat kidney assessed as high disposition of radioactivity per gram of tissue at 5 mg/kg, iv administered as single bolus dose measured 0.5 hrs postdose by autoradiography; parameters: dose 5 mg/kg, route intravenous; settings: in vivo; method in brief: as §3
Liver [5] = test: Drug level in Long Evans rat liver assessed as low disposition of radioactivity per gram of tissue at 5 mg/kg, iv administered as single bolus dose measured 12 hrs postdose by autoradiography; parameters: dose 5 mg/kg, route intravenous; settings: in vivo; method in brief: as §3
Muscle tissue [6] = test: AUC (0 to 24 hrs) in F344 rat muscle at 5 mg/kg, iv administered as single bolus dose; parameters: time < 24 hr, dose 5 mg/kg, route intravenous; settings: in vivo
Method in brief: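 Male F344 rats, 10–11 weeks, 223.6–243.8 g, given one IV dose of [¹⁴C]anidulafungin, 5 mg/kg, over about 5 min. Tissues and blood sampled at 0.083–72 h (n = 3 rats per time). Parent drug measured by HPLC; LLOQ/ULOQ were 20/5,120 ng/ml for plasma and 220/56,320 ng/g for tissue. Noncompartmental parameters taken from the composite mean profile.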

Zone of skin [7] = test: Drug level in Long Evans rat skin assessed as radioactivity per gram of tissue at 5 mg/kg, iv administered as single bolus dose measured 168 hrs postdose by autoradiography; parameters: dose 5 mg/kg, route intravenous; settings: in vivo; method in brief: as §1
Zone of skin [8] = test: Tmax in F344 rat skin assessed as total compound-derived radioactivity at 5 mg/kg, iv administered as single bolus dose […]; parameters: dose 5 mg/kg, route intravenous; settings: in vivo; method in brief: as §2
Muscle tissue [9] = test: Drug level in Long Evans rat muscle assessed as radioactivity per gram of tissue at 5 mg/kg, iv administered as single bolus dose measured 0.5 hrs postdose by autoradiography; parameters: dose 5 mg/kg, route intravenous; settings: in vivo; method in brief: as §3
[10] = Drug level in Long Evans rat eye assessed as radioactivity per gram of tissue at 5 mg/kg, iv administered as single bolus dose measured 24 hrs postdose by autoradiography; parameters: dose 5 mg/kg, route intravenous; settings: in vivo; method in brief: as §3
Blood [11] = test: Drug level in Long Evans rat blood assessed as radioactivity per gram of tissue at 5 mg/kg, iv administered as single bolus dose measured 6 hrs postdose by autoradiography; parameters: dose 5 mg/kg, route intravenous; settings: in vivo; method in brief: as §3
Cerebrospinal fluid = test: Tmax in F344 rat cerebrospinal fluid assessed as total compound-derived radioactivity at 5 mg/kg, iv administered as single bolus dose […]; parameters: dose 5 mg/kg, route intravenous; settings: in vivo; method in brief: as §2
Spleen [12] = test: AUC (0 to infinity) in F344 rat spleen assessed as total compound-derived radioactivity per gram of tissue at 5 mg/kg, iv administered as single bolus dose […]; parameters: time infinity, dose 5 mg/kg, route intravenous; settings: in vivo
Method in brief: (§4)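 Same F344 study: single 5 mg/kg IV [¹⁴C]anidulafungin given over about 5 min. Total drug-derived radioactivity (parent plus metabolites) counted by liquid scintillation, in […]. Noncompartmental analysis of the composite mean profile.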

Liver [13] = test: Drug level in Long Evans rat liver assessed as high disposition of radioactivity per gram of tissue at 5 mg/kg, iv administered as single bolus dose measured 6 hrs postdose by autoradiography; parameters: dose 5 mg/kg, route intravenous; settings: in vivo; method in brief: as §3
Kidney [14] = test: Drug level in Long Evans rat kidney assessed as low disposition of radioactivity per gram of tissue at 5 mg/kg, iv administered as single bolus dose measured 24 hrs postdose by autoradiography; parameters: dose 5 mg/kg, route intravenous; settings: in vivo; method in brief: as §3
[15] = Drug level in Long Evans rat eye assessed as radioactivity per gram of tissue at 5 mg/kg, iv administered as single bolus dose measured 6 hrs postdose by autoradiography; parameters: dose 5 mg/kg, route intravenous; settings: in vivo; method in brief: as §3
Blood [16] = test: Half life in F344 rat blood assessed as total compound-derived radioactivity at 5 mg/kg, iv administered as single bolus dose […]; parameters: dose 5 mg/kg, route intravenous; settings: in vivo; method in brief: as §2
Zone of skin [17] = test: Drug level in Long Evans rat skin assessed as radioactivity per gram of tissue at 5 mg/kg, iv administered as single bolus dose measured 24 hrs postdose by autoradiography; parameters: dose 5 mg/kg, route intravenous; settings: in vivo; method in brief: as §1
Cerebrum [18] = test: Drug level in Long Evans rat cerebrum assessed as radioactivity per gram of tissue at 5 mg/kg, iv administered as single bolus dose measured 24 hrs postdose by autoradiography; parameters: dose 5 mg/kg, route intravenous; settings: in vivo; method in brief: as §3
Kidney [19] = test: AUC (0 to infinity) in F344 rat kidney assessed as total compound-derived radioactivity per gram of tissue at 5 mg/kg, iv administered as single bolus dose […]; parameters: time infinity, dose 5 mg/kg, route intravenous; settings: in vivo; method in brief: as §4
Liver [20] = test: Drug level in Long Evans rat liver assessed as low disposition of radioactivity per gram of tissue at 5 mg/kg, iv administered as single bolus dose measured 168 hrs postdose by autoradiography; parameters: dose 5 mg/kg, route intravenous; settings: in vivo; method in brief: as §3
Spleen [21] = test: Drug level in Long Evans rat spleen assessed as radioactivity per gram of tissue at 5 mg/kg, iv administered as single bolus dose measured 72 hrs postdose by autoradiography; parameters: dose 5 mg/kg, route intravenous; settings: in vivo; method in brief: as §1
Cerebrum [22] = test: Drug level in Long Evans rat cerebrum assessed as radioactivity per gram of tissue at 5 mg/kg, iv administered as single bolus dose measured 168 hrs postdose by autoradiography; parameters: dose 5 mg/kg, route intravenous; settings: in vivo; method in brief: as §3
[23] = Tmax in F344 rat plasma at 5 mg/kg, iv administered as single bolus dose by HPLC method; parameters: dose 5 mg/kg, route intravenous
Method in brief: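 F344 males, 10 to 11 weeks old and 223.6 to 243.8 g, got a single 5 mg/kg iv dose of [14C]anidulafungin over about 5 min. Plasma and tissues were collected predose and at 0.083 to 72 h, n = 3 per time point. Parent drug was quantified by HPLC-UV, with LLOQ/ULOQ of 20/5,120 ng/ml in plasma and 220/56,320 ng/g in tissue. Noncompartmental parameters came from a composite mean concentration-time profile.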

Kidney [24] = test: Tmax in F344 rat kidney assessed as total compound-derived radioactivity at 5 mg/kg, iv administered as single bolus dose […]; parameters: dose 5 mg/kg, route intravenous; settings: in vivo; method in brief: as §2

Compound: CCCCCOc1ccc(-c2ccc(-c3ccc([14C](=O)N[C@H]4C[C@@H](O)[C@@H](O)NC(=O)[C@@H]5[C@@H](O)[C@@H](C)CN5C(=O)[C@H]([C@@H](C)O)NC(=O)[C@H]([C@H](O)[C@@H](O)c5ccc(O)cc5)NC(=O)[C@@H]5C[C@@H](O)CN5C(=O)[C@H]([C@@H](C)O)NC4=O)cc3)cc2)cc1 [14C-ANIDULAFUNGIN]
- Drug uptake (Zone of skin [1]): 5.39 ugequiv
- Vd (Rattus norvegicus): 0.2 L/kg
- Drug uptake (Kidney [2]): 2.57 ugequiv
- Drug uptake (Blood [3]): 2.55 ugequiv
- Drug uptake (Kidney [4]): 18.09 ugequiv
- Drug uptake (Liver [5]): 15.03 ugequiv
- AUC (Muscle tissue [6]): 54.33 µg·h/g
- Drug uptake (Zone of skin [7]): 2.48 ugequiv
- Tmax (Zone of skin [8]): 60 min
- Drug uptake (Muscle tissue [9]): 3.45 ugequiv
- Drug uptake [10]: 2.07 ugequiv
- Drug uptake (Blood [11]): 5.07 ugequiv
- Tmax (Cerebrospinal fluid): 4.98 min
- AUC (Spleen [12]): 1152.68 ugequiv.hr/g
- Drug uptake (Liver [13]): 29.1 ugequiv
- Drug uptake (Kidney [14]): 4.41 ugequiv
- Drug uptake [15]: 1.74 ugequiv
- t1/2 (Blood [16]): 1710 min
- Drug uptake (Zone of skin [17]): 3.5 ugequiv
- Drug uptake (Cerebrum [18]): 0.26 ugequiv
- AUC (Kidney [19]): 1437.94 ugequiv.hr/g
- Drug uptake (Liver [20]): 1.83 ugequiv
- Drug uptake (Spleen [21]): 4.37 ugequiv
- Drug uptake (Cerebrum [22]): 0.6 ugequiv
- Tmax [23]: 4.98 min
- Tmax (Kidney [24]): 30 min
